Structures are written as SMILES.

Assay [1] deals with Canis familiaris. The experiment in a line: Inhibition ex vivo platelet aggregation by the compound in dogs after 1 hr of administration of oral dose of 0.3 mg/kg. The note with it: Canis lupus familiaris.
The subject of assay [2] is Canis familiaris. The assay can be described thus: Inhibition of ex vivo platelet aggregation by the compound in dogs after 1 hr of administration of iv bolus dose of 0.025 mg/kg. The assay is classed as functional. The note with it: Canis lupus familiaris. Put shortly:
(§1)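 Dogs received an iv bolus, mostly 0.025 mg/kg, with some tested at 0.05 mg/kg. Blood was sampled at 1, 5 and 24 h postdose. Ex vivo platelet aggregation was stimulated with ADP (100 μM) and reported as % inhibition; n = 2.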

The target in assay [3] is Integrin alpha-IIb/beta-3 (Canis familiaris). The experiment in a line: Dissociation constant for unactivated Fibrinogen Receptor.
Assay [4] has as its system Canis familiaris. The assay can be described thus: Inhibition ex vivo platelet aggregation by the compound in dogs after 24 hr of administration of oral dose of 0.3 mg/kg. The settings on record: Canis lupus familiaris.
The subject of assay [5] is Canis familiaris. The experiment in a line: Inhibition ex vivo platelet aggregation by the compound in dogs after 6 hr of administration of oral dose of 0.3 mg/kg. The note with it: Canis lupus familiaris.
Assay [6] relates to Canis familiaris. The experiment in a line: Inhibition ex vivo platelet aggregation by the compound in dogs after 5 hr of administration of iv bolus dose of 0.025 mg/kg. The assay is classed as functional. The note with it: Canis lupus familiaris. Put shortly:
as §1

The species entered for assay [7] is Homo sapiens. The experiment in a line: The compound was tested against free acid of DMP 754 to inhibit ADP-stimulated platelet aggregation in human platelet rich plasma. The class given is functional. Put shortly:
(§2)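 IC50 for inhibition of ADP-induced aggregation in human platelet-rich plasma, determined in three donors.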

Assay [8] is filed under the species Canis familiaris. The assay can be described thus: The compounds were tested for their ability to inhibit ADP-stimulated platelet aggregation in dog platelet rich plasma. The class given is functional. The settings on record: Canis lupus familiaris.
For assay [9], the target named is Integrin alpha-IIb/beta-3 (Canis familiaris). The experiment in a line: Dissociation constant for activated Fibrinogen Receptor.
For a further assay, the target named is Integrin alpha-V/beta-3 (Homo sapiens, UniProt P05106+P06756). The experiment in a line: Inhibitory activity against […] integrin. The class given is protein-complex assay.
Sequence of Integrin alpha-V/beta-3 (P05106 27-788 limits assumed): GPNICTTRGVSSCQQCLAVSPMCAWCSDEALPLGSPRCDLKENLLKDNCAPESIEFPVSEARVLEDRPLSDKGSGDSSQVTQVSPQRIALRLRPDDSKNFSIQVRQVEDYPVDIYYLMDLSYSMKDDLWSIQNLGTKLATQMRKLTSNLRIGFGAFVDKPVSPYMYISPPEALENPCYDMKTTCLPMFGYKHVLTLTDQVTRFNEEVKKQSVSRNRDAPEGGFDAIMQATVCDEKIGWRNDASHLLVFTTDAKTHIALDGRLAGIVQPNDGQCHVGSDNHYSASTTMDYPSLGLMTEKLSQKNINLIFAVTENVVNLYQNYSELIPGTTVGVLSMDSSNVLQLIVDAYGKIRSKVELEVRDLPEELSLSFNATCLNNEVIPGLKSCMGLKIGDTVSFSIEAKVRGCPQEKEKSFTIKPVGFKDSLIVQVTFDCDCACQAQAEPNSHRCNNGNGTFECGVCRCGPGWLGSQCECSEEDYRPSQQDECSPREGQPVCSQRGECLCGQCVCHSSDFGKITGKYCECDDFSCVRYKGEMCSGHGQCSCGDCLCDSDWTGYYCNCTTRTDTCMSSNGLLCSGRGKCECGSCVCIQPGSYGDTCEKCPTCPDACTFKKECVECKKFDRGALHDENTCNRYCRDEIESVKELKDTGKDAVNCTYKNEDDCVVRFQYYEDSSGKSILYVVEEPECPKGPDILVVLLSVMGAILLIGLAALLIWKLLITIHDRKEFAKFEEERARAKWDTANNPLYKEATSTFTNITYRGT
Sequence of Integrin alpha-V/beta-3 (P06756 31-889 limits assumed): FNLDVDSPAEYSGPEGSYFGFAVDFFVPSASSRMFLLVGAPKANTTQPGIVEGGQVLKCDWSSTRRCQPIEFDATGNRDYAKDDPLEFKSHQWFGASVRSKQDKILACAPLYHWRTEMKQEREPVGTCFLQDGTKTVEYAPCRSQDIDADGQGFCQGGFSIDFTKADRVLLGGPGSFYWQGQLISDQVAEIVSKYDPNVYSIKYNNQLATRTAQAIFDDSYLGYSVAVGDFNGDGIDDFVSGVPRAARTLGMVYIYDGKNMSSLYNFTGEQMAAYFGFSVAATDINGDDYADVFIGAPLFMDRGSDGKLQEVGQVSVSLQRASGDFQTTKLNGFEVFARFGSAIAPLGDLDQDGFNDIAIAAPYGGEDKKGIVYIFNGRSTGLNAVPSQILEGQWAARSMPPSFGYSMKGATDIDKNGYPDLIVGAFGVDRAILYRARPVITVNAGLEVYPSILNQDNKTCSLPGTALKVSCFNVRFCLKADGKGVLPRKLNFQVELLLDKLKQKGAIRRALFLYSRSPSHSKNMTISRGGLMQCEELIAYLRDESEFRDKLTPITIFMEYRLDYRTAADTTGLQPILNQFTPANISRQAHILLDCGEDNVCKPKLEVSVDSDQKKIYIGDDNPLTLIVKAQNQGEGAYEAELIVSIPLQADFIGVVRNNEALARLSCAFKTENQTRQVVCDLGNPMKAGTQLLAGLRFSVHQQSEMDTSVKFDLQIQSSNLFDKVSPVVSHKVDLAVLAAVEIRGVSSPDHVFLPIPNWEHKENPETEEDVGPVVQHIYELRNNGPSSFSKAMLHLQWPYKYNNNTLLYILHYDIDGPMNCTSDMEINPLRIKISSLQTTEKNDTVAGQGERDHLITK
Sequence of Integrin alpha-V/beta-3 (P06756 891-1048 limits assumed): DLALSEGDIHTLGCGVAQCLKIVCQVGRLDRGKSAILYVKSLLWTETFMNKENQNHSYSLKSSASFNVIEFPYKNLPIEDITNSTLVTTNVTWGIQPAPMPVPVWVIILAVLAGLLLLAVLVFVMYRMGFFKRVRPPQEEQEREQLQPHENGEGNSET
For assay [10], the system named is Canis familiaris. The experiment in a line: Inhibition of ex vivo platelet aggregation in dogs after 24 hr of administration of oral dose of 0.1 mg/kg. The note with it: Canis lupus familiaris. The class given is functional.
Assay [11] deals with Integrin alpha-5/beta-1 (Homo sapiens) (UniProt P05556+P08648). The assay can be described thus: Inhibitory activity against alpha5-beta1 integrin at 10 uM.
In assay [12] the test system is Canis familiaris. The experiment in a line: Inhibition of ex vivo platelet aggregation in dogs after 6 hr of administration of oral dose of 0.1 mg/kg. The settings on record: Canis lupus familiaris.
Assay [13] deals with Integrin alpha-IIb/beta-3 (Canis familiaris). The experiment in a line: Dissociation constant for activated Fibrinogen Receptor. This is another data set of the same source.
The species named for assay [14] is Homo sapiens. The experiment in a line: The compound was tested for their ability to inhibit ADP-stimulated platelet aggregation in human platelet rich plasma. The class given is functional. The essentials:
as §2

The target in assay [15] is Integrin alpha-IIb/beta-3 (Canis familiaris). The assay can be described thus: Dissociation constant for unactivated Fibrinogen Receptor. The source holds these as a separate data set.
In assay [16] the test system is Canis familiaris. The experiment in a line: Inhibition of ex vivo platelet aggregation in dogs after 1 hr of administration of oral dose of 0.1 mg/kg. The class given is functional. The note with it: Canis lupus familiaris.
The next assay deals with Integrin alpha-4/beta-1 (Homo sapiens, UniProt P05556+P13612). The experiment in a line: Inhibitory activity against alpha4-beta1 integrin. The assay is classed as protein-complex assay.
Sequence of Integrin alpha-4/beta-1 (P05556 whole entry): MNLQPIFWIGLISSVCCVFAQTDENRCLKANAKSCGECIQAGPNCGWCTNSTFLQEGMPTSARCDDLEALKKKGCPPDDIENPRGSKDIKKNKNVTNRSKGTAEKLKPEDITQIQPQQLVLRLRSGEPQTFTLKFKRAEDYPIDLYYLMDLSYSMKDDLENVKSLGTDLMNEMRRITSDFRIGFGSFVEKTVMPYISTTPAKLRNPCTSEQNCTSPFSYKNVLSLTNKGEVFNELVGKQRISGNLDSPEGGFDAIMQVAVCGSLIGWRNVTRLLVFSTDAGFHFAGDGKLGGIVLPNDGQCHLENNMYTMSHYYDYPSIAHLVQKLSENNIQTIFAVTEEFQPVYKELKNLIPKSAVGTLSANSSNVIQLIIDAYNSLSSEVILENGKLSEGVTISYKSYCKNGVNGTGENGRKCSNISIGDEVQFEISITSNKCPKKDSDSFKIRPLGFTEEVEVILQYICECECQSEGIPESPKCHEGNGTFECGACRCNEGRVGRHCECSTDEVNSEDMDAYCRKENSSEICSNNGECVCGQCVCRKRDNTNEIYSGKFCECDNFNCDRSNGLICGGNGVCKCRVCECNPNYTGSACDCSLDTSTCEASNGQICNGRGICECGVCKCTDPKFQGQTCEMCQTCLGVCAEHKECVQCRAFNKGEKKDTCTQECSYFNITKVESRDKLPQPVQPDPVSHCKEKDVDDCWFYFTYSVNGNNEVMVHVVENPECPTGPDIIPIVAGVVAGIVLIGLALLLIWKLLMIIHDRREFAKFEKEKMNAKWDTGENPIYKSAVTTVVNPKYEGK
Sequence of Integrin alpha-4/beta-1 (P13612 whole entry): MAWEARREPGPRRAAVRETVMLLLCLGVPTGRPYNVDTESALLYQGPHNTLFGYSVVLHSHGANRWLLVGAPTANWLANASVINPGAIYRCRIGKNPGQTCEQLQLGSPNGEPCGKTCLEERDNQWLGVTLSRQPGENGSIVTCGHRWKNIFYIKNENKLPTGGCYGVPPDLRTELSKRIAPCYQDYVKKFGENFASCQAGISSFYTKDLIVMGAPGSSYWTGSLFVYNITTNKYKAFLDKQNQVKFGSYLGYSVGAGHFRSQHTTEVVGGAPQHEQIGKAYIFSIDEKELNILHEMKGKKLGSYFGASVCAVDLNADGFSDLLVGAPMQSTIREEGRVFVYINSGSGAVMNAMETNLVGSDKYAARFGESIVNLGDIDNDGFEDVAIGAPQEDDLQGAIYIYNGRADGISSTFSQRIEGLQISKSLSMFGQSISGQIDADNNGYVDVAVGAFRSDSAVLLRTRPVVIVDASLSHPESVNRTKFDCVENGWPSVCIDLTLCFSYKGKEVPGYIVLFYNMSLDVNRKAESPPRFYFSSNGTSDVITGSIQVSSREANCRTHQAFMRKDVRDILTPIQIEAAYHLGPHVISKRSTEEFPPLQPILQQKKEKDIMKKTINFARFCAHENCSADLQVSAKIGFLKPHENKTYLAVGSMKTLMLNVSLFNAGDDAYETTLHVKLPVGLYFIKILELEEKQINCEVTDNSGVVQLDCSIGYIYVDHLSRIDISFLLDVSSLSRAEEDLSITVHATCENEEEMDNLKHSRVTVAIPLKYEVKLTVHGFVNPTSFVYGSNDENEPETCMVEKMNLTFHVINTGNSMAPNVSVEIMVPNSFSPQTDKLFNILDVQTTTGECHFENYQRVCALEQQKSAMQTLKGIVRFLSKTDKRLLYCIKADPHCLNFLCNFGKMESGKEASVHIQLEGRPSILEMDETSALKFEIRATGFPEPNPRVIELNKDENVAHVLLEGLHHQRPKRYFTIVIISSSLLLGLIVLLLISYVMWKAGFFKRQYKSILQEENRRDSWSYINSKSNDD
Assay [17] is filed under the species Canis familiaris. The experiment in a line: The compound was tested for their ability to inhibit ADP-stimulated platelet aggregation in dog platelet rich plasma. The assay is classed as functional. The note with it: Canis lupus familiaris.
Assay [18] addresses Integrin alpha-V/beta-5 (Homo sapiens) (UniProt P06756+P18084). The experiment in a line: Inhibitory activity against alphaV-beta5 integrin at 10 uM. The class given is protein-complex assay.
Assay [19] has as its system Canis familiaris. The assay can be described thus: Inhibition of ex vivo platelet aggregation in dogs after 24 hr of administration of iv bolus dose of 0.05 mg/kg. The class given is functional. The note with it: Canis lupus familiaris. The essentials: as §1
Assay [20] relates to Canis familiaris. The assay can be described thus: Inhibition of ex vivo platelet aggregation in dogs after 24 hr of administration of iv bolus dose of 0.025 mg/kg. The assay is classed as functional. The settings on record: Canis lupus familiaris. The essentials: as §1
The test system of assay [21] is Canis familiaris. The experiment in a line: Inhibition of ex vivo platelet aggregation in dogs after 1 hr of administration of oral dose of 0.1 mg/kg. The note with it: Canis lupus familiaris.
For assay [22], the system named is Canis familiaris. The experiment in a line: Inhibition of ex vivo platelet aggregation in dogs after 6 hr of administration of oral dose of 0.1 mg/kg. The settings on record: Canis lupus familiaris. This is another data set of the same source.
The test system of assay [23] is Canis familiaris. The experiment in a line: Inhibition of ex vivo platelet aggregation in dogs after 24 hr of administration of oral dose of 0.1 mg/kg. The settings on record: Canis lupus familiaris.

A word on the inhibition in vivo: it is the share of the control response that was lost under treatment. Low readings indicate little suppression, high ones strong suppression. By Kd is commonly meant a measure of binding affinity in units of concentration. Read a low Kd as a tighter complex. By IC50 is commonly meant the concentration at which inhibition is half-maximal. Read a high IC50 as weaker potency. For `CCCCOC(=O)N[C@@H](CNC(=O)C[C@H]1CC(c2ccc(C(=N)N)cc2)=NO1)C(=O)OC` [ROXIFIBAN], the inhibition in vivo at 0.3 mg/kg in the assay with Canis familiaris [1] was 54%; in the assay with Canis familiaris [4] it was 11%; with Canis familiaris [5], 76%. Moreover, the values for the inhibition in vivo at 0.025 mg/kg in the assay with Canis familiaris [2] and with Canis familiaris [6] were 100% and 38%, respectively. Besides, the Kd stood at 2.36 nM in assay [3] and 2.83 nM in assay [9]. In addition, the IC50 in the assay listed under Homo sapiens [7] stood at 50 nM; in the assay filed under Canis familiaris [8], 27 nM.
Broadly, the inhibition is the share of the control response that was lost under treatment. Low values mean a response near the control, high ones a response far below the control. For `Cc1noc(C)c1S(=O)(=O)N[C@@H](CNC(=O)C[C@H]1CC(c2ccc(C(=N)N)cc2)=NO1)C(=O)O`, the concentration for half-maximal inhibition (IC50) on Integrin alpha-V/beta-3 was over 10000 nM; in the assay listed under Homo sapiens [14], 29 nM; at Integrin alpha-4/beta-1 it was over 100000 nM; in the assay listed under Canis familiaris [17], 23 nM. Also, the results for the inhibition in vivo at 0.1 mg/kg with Canis familiaris [10], with Canis familiaris [12] and in the assay on Canis familiaris [16] were 75%, 88% and 54%, respectively. Moreover, the results for the inhibition in [11] and in [18] were under 5% and under 15%, respectively. Further, the Kd in assay [13] stood at 0.6 nM; in assay [15] it was 0.9 nM.
In the assay on Canis familiaris [19], `N=C(N)c1ccc(C2=NOC(CC(=O)NC[C@H](NS(=O)(=O)c3ccccc3Br)C(=O)O)C2)cc1` (some centres not stated) returned an inhibition in vivo at 0.05 mg/kg of 100%. The compound further came in with an IC50 in the assay filed under Homo sapiens [14] of 36 nM.
In the assay on Canis familiaris [20], `Cc1cccc(S(=O)(=O)N[C@@H](CNC(=O)C[C@H]2CC(c3ccc(C(=N)N)cc3)=NO2)C(=O)O)c1` had an inhibition in vivo at 0.025 mg/kg of 24%. Also, the IC50 in the assay listed under Homo sapiens [14] worked out at 25 nM. Also, the inhibition in vivo at 0.1 mg/kg was 78% in the assay on Canis familiaris [21], 94% in the assay on Canis familiaris [22] and 60% in the assay with Canis familiaris [23].
